According to ChEMBL document CHEMBL1177688, “Synthesis of novel pyrazolic analogues of chalcones and their 3-aryl-4-(3-aryl-4,5-dihydro-1H-pyrazol-5-yl)-1-phenyl-1H-pyrazole derivatives as potential antitumor agents” (2010):

Legend:
Type in all cases: functional
[1] = test system: SR; test: Antiproliferative activity against human SR cells after 48 hrs by SRB assay
Method in brief: (§1)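 NCI 60-cell-line human tumour panel, secondary five-dose screen. Compounds tested at 100, 10, 1.0, 0.1 and 0.01 µM with 48 h continuous exposure. Cell growth was estimated by sulforhodamine B protein staining. GI50 is the concentration giving a 50% reduction in net protein increase relative to untreated control cells over the incubation. TGI and LC50 were also derived.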

[2] = test system: U-251; test: Antiproliferative activity against human U251 cells after 48 hrs by SRB assay; details: U-251, 48 h
Method in brief: (§2)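 NCI 60-cell human tumour line panel. Continuous 48 h drug exposure at five concentrations (100, 10, 1.0, 0.1, 0.01 µM). Cell growth estimated by sulforhodamine B protein staining. GI50 = concentration giving 50% reduction in net protein increase versus control cells over the incubation. LC50 = molar concentration killing 50% of cells.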

[3] = test system: NCI-H522; test: Antiproliferative activity against human NCI-H522 cells after 48 hrs by SRB assay; details: NCI-H522, 48 h; method in brief: as §1
[4] = test system: OVCAR-5; test: Antiproliferative activity against human OVCAR5 cells after 48 hrs by SRB assay; details: OVCAR-5, 48 h; method in brief: as §1
[5] = test system: NCI-H226; test: Antiproliferative activity against human NCI-H226 cells after 48 hrs by SRB assay; details: NCI-H226, 48 h; method in brief: as §1
[6] = test system: SF-295; test: Antiproliferative activity against human SF295 cells after 48 hrs by SRB assay; details: SF-295, 48 h; method in brief: as §1
[7] = test system: CAKI-1; test: Antiproliferative activity against human Caki1 cells after 48 hrs by SRB assay; details: CAKI-1, 48 h; method in brief: as §2
[8] = test system: UACC-257; test: Antiproliferative activity against human UACC257 cells after 48 hrs by SRB assay; details: UACC-257, 48 h; method in brief: as §1
[9] = test system: T47D; test: Antiproliferative activity against human T47D cells after 48 hrs by SRB assay; method in brief: as §2
[10] = test system: NCI-H460; test: Antiproliferative activity against human NCI-H460 cells after 48 hrs by SRB assay; details: NCI-H460, 48 h, read-out: LC50 (the source's name); method in brief: as §1
[11] = test system: MCF7; test: Antiproliferative activity against human MCF7 cells after 48 hrs by SRB assay; details: MCF7, 48 h, read-out: LC50 (the source's name); method in brief: as §1
[12] = test system: COLO 205; test: Antiproliferative activity against human COLO205 cells after 48 hrs by SRB assay; details: COLO 205, 48 h; method in brief: as §2
[13] = test system: A498; test: Antiproliferative activity against human A498 cells after 48 hrs by SRB assay; details: A498, 48 h; method in brief: as §1
[14] = test system: LOX IMVI; test: Antiproliferative activity against human LOXIMVI cells after 48 hrs by SRB assay; details: read-out: LC50 (the source's name); method in brief: as §1
[15] = test system: HT-29; test: Antiproliferative activity against human HT-29 cells after 48 hrs by SRB assay; details: HT-29, 48 h, read-out: LC50 (the source's name); method in brief: as §1
[16] = test system: BT-549; test: Antiproliferative activity against human BT549 cells after 48 hrs by SRB assay; details: BT-549, 48 h; method in brief: as §1
[17] = test system: HCC 2998; test: Antiproliferative activity against human HCC2998 cells after 48 hrs by SRB assay; details: HCC 2998, 48 h; method in brief: as §1
[18] = test system: MDA-MB-231; test: Antiproliferative activity against human MDA-MB-231 cells after 48 hrs by SRB assay; details: MDA-MB-231, 48 h; method in brief: as §2
[19] = test system: EKVX; test: Antiproliferative activity against human EKVX cells after 48 hrs by SRB assay; method in brief: as §1
[20] = test system: IGROV-1; test: Antiproliferative activity against human IGROV1 cells after 48 hrs by SRB assay; details: IGROV-1, 48 h; method in brief: as §1
[21] = test system: UO-31; test: Antiproliferative activity against human UO31 cells after 48 hrs by SRB assay; details: UO-31, 48 h; method in brief: as §1
[22] = test system: UACC-62; test: Antiproliferative activity against human UACC62 cells after 48 hrs by SRB assay; details: UACC-62, 48 h; method in brief: as §1
[23] = test system: A549; test: Antiproliferative activity against human A549 cells after 48 hrs by SRB assay; details: A549, 48 h, read-out: LC50 (the source's name); method in brief: as §1
[24] = test system: SNB-75; test: Antiproliferative activity against human SNB75 cells after 48 hrs by SRB assay; details: SNB-75, 48 h; method in brief: as §1
[25] = Antiproliferative activity against human […] cells after 48 hrs by SRB assay; method in brief: as §1
[26] = test system: HOP-92; test: Antiproliferative activity against human HOP92 cells after 48 hrs by SRB assay; details: HOP-92, 48 h, read-out: LC50 (the source's name); method in brief: as §1
[27] = test system: MDA-MB-435; test: Antiproliferative activity against human MDA-MB-435 cells after 48 hrs by SRB assay; details: MDA-MB-435, 48 h, read-out: LC50 (the source's name); method in brief: as §1
[28] = test system: HCT-15; test: Antiproliferative activity against human HCT15 cells after 48 hrs by SRB assay; details: HCT-15, 48 h, read-out: LC50 (the source's name); method in brief: as §1
[29] = test system: M14; test: Antiproliferative activity against human M14 cells after 48 hrs by SRB assay; details: M14, 48 h, read-out: LC50 (the source's name); method in brief: as §1
[30] = test system: HCT-116; test: Antiproliferative activity against human HCT116 cells after 48 hrs by SRB assay; details: HCT-116, 48 h; method in brief: as §2
[31] = test system: SNB-19; test: Antiproliferative activity against human SNB19 cells after 48 hrs by SRB assay; details: SNB-19, 48 h; method in brief: as §1
[32] = test system: SF-539; test: Antiproliferative activity against human SF539 cells after 48 hrs by SRB assay; details: SF-539, 48 h; method in brief: as §2
[33] = test system: NCI-H322M; test: Antiproliferative activity against human NCI-H322M cells after 48 hrs by SRB assay; details: read-out: LC50 (the source's name); method in brief: as §1
[34] = test system: Malme-3M; test: Antiproliferative activity against human MALME-3M cells after 48 hrs by SRB assay; method in brief: as §1
[35] = test system: NCI/ADR-RES; test: Antiproliferative activity against human NCI/ADR-RES cells after 48 hrs by SRB assay; method in brief: as §2
[36] = test system: SK-MEL-28; test: Antiproliferative activity against human SK-MEL-28 cells after 48 hrs by SRB assay; details: SK-MEL-28, 48 h, read-out: LC50 (the source's name); method in brief: as §1
[37] = test system: SK-OV-3; test: Antiproliferative activity against human SKOV3 cells after 48 hrs by SRB assay; details: SK-OV-3, 48 h; method in brief: as §1
[38] = test system: OVCAR-8; test: Antiproliferative activity against human OVCAR8 cells after 48 hrs by SRB assay; details: OVCAR-8, 48 h; method in brief: as §1
[39] = read-out: LC50 (the source's name)

O=C(/C=C/c1cn(-c2ccccc2)nc1-c1ccc([N+](=O)[O-])cc1)c1ccc(Cl)cc1
GI50 [1]: 2760 nM | LC50 (50% net cell kill) [1]: > 100 µM | GI50 [2]: 2090 nM | CC50 [2, 39]: > 100 µM | GI50 [3]: 6.41 µM | LC50 (concentration killing 50% of tumour cells) [3]: > 100 µM | GI50 [4]: > 100 µM | CC50 [4, 39]: > 100 µM | GI50 [5]: 3.77 µM | CC50 [5, 39]: > 100 µM | GI50 [6]: 2320 nM | CC50 [6, 39]: 74.1 µM | GI50 [7]: 4.56 µM | CC50 [7, 39]: > 100 µM | GI50 [8]: > 100 µM | LC50 (concentration killing 50% of cells) [8]: > 100 µM | GI50 [9]: 1120 nM | CC50 [9, 39]: > 100 µM | CC50 [10]: > 100 µM | CC50 [11]: > 100 µM | GI50 [12]: 2090 nM | GI50 [13]: 3.14 µM | CC50 [13, 39]: > 100 µM | CC50 [14]: > 100 µM | CC50 [15]: > 100 µM | GI50 [16]: 2250 nM | CC50 [16, 39]: > 100 µM | GI50 [17]: > 100 µM | CC50 [17, 39]: > 100 µM | GI50 [18]: 2450 nM | CC50 [18, 39]: > 100 µM | GI50 [19]: 4.97 µM | CC50 [19, 39]: > 100 µM | GI50 [20]: 3.54 µM | CC50 [20, 39]: > 100 µM | GI50 [21]: 100 nM | CC50 [21, 39]: > 100 µM | GI50 [22]: 11.4 µM | CC50 [22, 39]: > 100 µM | CC50 [23]: > 100 µM | GI50 [24]: 1550 nM | LC50 (50% lethal concentration) [24]: 24 µM | GI50 [25]: 1860 nM | LC50 (50% lethal concentration) [25]: > 100 µM | CC50 [26]: > 100 µM | CC50 [27]: > 100 µM | CC50 [28]: > 100 µM | CC50 [29]: > 100 µM | GI50 [30]: 2750 nM | CC50 [30, 39]: > 100 µM | GI50 [31]: 4.9 µM | CC50 [31, 39]: > 100 µM | GI50 [32]: 3.95 µM | CC50 [32, 39]: > 100 µM | CC50 [33]: > 100 µM | GI50 [34]: 2440 nM | CC50 [34, 39]: > 100 µM | GI50 [35]: 4.64 µM | CC50 [35, 39]: > 100 µM | CC50 [36]: > 100 µM | GI50 [37]: 12.5 µM | CC50 [37, 39]: > 100 µM | GI50 [38]: 6.32 µM | CC50 [38, 39]: > 100 µM
